This note sets out measurements from ChEMBL document CHEMBL3580571, “Bis-arylidene oxindole-betulinic Acid conjugate: a fluorescent cancer cell detector with potent anticancer activity” (ACS Med Chem Lett, 2015).

In data set [1] the test system is B16-F10. Nature of the data set: Induction of apoptosis in mouse B16F10 cells assessed as early apoptotic cells at 2 uM after 45 hrs by annexinV-FITC/propidium iodide staining-based flow cytometric analysis (reference value: 0.1%). Type of data set: functional. A digest of the protocol:
(§1)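 Treated B16F10 cells were double-stained with annexin V and propidium iodide and analysed by flow cytometry, with untreated cells as control. Quadrants: Q1 PI-only (necrotic); Q2 double-positive (post-apoptotic); Q4 annexin-only (apoptotic); Q3 double-negative (healthy).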

A further data set has as its system MDA-MB-231. Nature of the data set: Cytotoxicity against human MDA-MB-231 cells assessed as cell killing effect after 72 hrs by MTT assay. Type of data set: functional, cell-based. Particulars: MDA-MB-231, 72 h. Summed up:
(§2)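 Cells were treated continuously for 72 h. Cytotoxicity is reported as IC50 in μM.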

The subject of data set [2] is B16-F10. Nature of the data set: Induction of apoptosis in mouse B16F10 cells assessed as necrotic cells at 2 uM after 45 hrs by annexinV-FITC/propidium iodide staining-based flow cytometric analysis (reference value: 9%). The format is functional. A digest of the protocol: as §1
Data set [3] can be described thus: Cellular uptake in mouse B16F10 cells at 2 uM after 4 hrs by fluorescence microscopic analysis. The format is ADME, cell-based. Particulars: b16-f10, 4 h. Summed up: (§3)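 Live cells were examined by fluorescence microscopy for uptake of the intrinsically fluorescent molecules, with untreated cells as control. Uptake was also quantified as % uptake per microgram of cellular protein. Fluorescence values were normalized to the absorption values of each molecule because their absorptivities differ.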

The subject of data set [4] is B16-F10. Nature of the data set: Induction of apoptosis in mouse B16F10 cells assessed as late apoptotic cells at 2 uM after 45 hrs by annexinV-FITC/propidium iodide staining-based flow cytometric analysis (reference value: 0.8%). The format is functional. Summed up:
as §1

A short description of data set [5]: Cellular uptake in human PANC1 cells at 2 uM after 4 hrs by fluorescence microscopic analysis. Type of data set: ADME, cell-based. Particulars: panc-1, 4 h. A digest of the protocol: as §3
Data set [6] in a line: Cellular uptake in mouse NIH/3T3 cells at 2 uM after 4 hrs by fluorescence microscopic analysis. Particulars: nih3t3, 4 h. The format is ADME, cell-based. A digest of the protocol:
as §3

Data set [7] in a line: Cytotoxicity against human PANC1 cells assessed as cell killing effect after 72 hrs by MTT assay. Type of data set: functional, cell-based. Particulars: PANC-1, 72 h. Summed up: as §2
In data set [8] the test system is B16-F10. Nature of the data set: Induction of apoptosis in mouse B16F10 cells assessed as viable cells at 2 uM after 45 hrs by annexinV-FITC/propidium iodide staining-based flow cytometric analysis (reference value: 90.1%). The format is functional. Particulars: B16-F10, 45 h, read-out: Activity. Summed up: as §1
The nature of data set [9]: Cytotoxicity against mouse B16F10 cells assessed as cell killing effect after 72 hrs by MTT assay. Type of data set: functional, cell-based. Particulars: B16-F10, 72 h. A digest of the protocol:
as §2

The nature of data set [10]: Induction of reactive oxygen species generation in mouse NIH/3T3 cells at 2 uM after 36 hrs by DCFDA dye-based fluorescence microscopic analysis. Particulars: nih3t3, 36 h. Type of data set: cell-based. A digest of the protocol: (§4)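 Treated cells were imaged for ROS by fluorescence microscopy at 20× magnification, with untreated cells as control.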
A further data set relates to A549. Nature of the data set: Cytotoxicity against human A549 cells assessed as cell killing effect after 72 hrs by MTT assay. The format is functional, cell-based. Particulars: A549, 72 h. Summed up:
as §2

A further data set concerns MCF7. Nature of the data set: Cytotoxicity against human MCF7 cells assessed as cell killing effect after 72 hrs by MTT assay. The format is functional, cell-based. Particulars: MCF7, 72 h. Summed up: as §2
Data set [11] deals with B16-F10. Nature of the data set: Induction of reactive oxygen species generation in mouse B16F10 cells at 2 uM after 36 hrs by DCFDA dye-based fluorescence microscopic analysis. The format is functional, cell-based. A digest of the protocol:
as §4

In another data set the test system is OVCAR-3. Nature of the data set: Cytotoxicity against human OVCAR3 cells assessed as cell killing effect after 72 hrs by MTT assay. Type of data set: functional, cell-based. Particulars: OVCAR-3, 72 h. A digest of the protocol:
as §2

Data set [12] in a line: Cytotoxicity against mouse NIH/3T3 cells assessed as cell killing effect after 72 hrs by MTT assay. The format is cell-based. Particulars: NIH3T3, 72 h. A digest of the protocol: as §2
The subject of another data set is CHO. Nature of the data set: Cytotoxicity against CHO cells assessed as cell killing effect after 72 hrs by MTT assay. Type of data set: cell-based. Particulars: Cricetulus griseus. Summed up: as §2

The source made the active and inactive calls. The calls are words filed in the database; no cut-off is given here.

Turning to `COc1ccc(CN2C(=O)/C(=C(/c3ccc(O)cc3)c3ccc(OCCCN)cc3)c3ccccc32)cc1`, the Activity is given as 0% with B16-F10 [1], 8.4% in the data set with B16-F10 [2], 0.9% in the data set with B16-F10 [4] and “Non-toxic” in [10]. The IC50 in the data set with MDA-MB-231 is greater than 20 µM; in [7], greater than 20 µM; in [9] it was greater than 20 µM; in the data set on A549 it was 1.36 µM. The Drug uptake result in [3] is reported as “Active”; in [5], “Active”; in data set [6] it was “Not Active”. Moreover, the viability at 2 µM in the data set on B16-F10 [8] came out at 90.7%.
As for `C=C(C)[C@@H]1CC[C@]2(C(=O)O)CC[C@]3(C)[C@H](CC[C@@H]4[C@@]5(C)CC[C@H](O)C(C)(C)[C@@H]5CC[C@]43C)[C@@H]12` [BETULINIC ACID], the Activity in the data set on B16-F10 [1] is on record as 0.3%; in the data set with B16-F10 [2], 0%; with B16-F10 [4], 0.9%; in [10], “Non-toxic”. The half-inhibitory concentration (IC50) in the data set with MDA-MB-231 was greater than 20 µM; in the data set on MCF7, 10.5 µM; in the data set on OVCAR-3, 8.37 µM; in data set [12], greater than 20 µM; in [7] it was 10.2 µM; in data set [9], greater than 20 µM. The concentration for half-maximal inhibition (IC50) in the data set with A549 and with CHO was greater than 20 µM each time. Further, the result in the data set on B16-F10 [11] was Active. Also, the viability at 2 µM in the data set on B16-F10 [8] is 98.8%.
Regarding `COc1ccc(CN2C(=O)C(=C(c3ccc(O)cc3)c3ccc(O)cc3)c3ccccc32)cc1`, the Activity is given as 0.2% in the data set with B16-F10 [1], 5.1% with B16-F10 [2], 1.7% in the data set with B16-F10 [4] and “Non-toxic” in data set [10]. Moreover, the IC50 (in the data set on MDA-MB-231; in the data set with MCF7; in the data set on OVCAR-3; in [12]; in [7]; in [9]) was greater than 20 µM each time. In addition, the IC50 with CHO is greater than 20 µM. Further, the Drug uptake result in [3], in [5] and in [6] was “Active” throughout. Moreover, the viability at 2 µM in the data set on B16-F10 [8] stood at 93%.
Consider `COc1cccc2c1C(=O)c1c(O)c3c(c(O)c1C2=O)C[C@@](O)(C(=O)CO)C[C@@H]3O[C@H]1C[C@H](N)[C@H](O)[C@H](C)O1` [DOXORUBICIN], for which the Activity with B16-F10 [1] is on record as 1.1%; with B16-F10 [2], 34.1%; in the data set on B16-F10 [4], 21.4%; in data set [10] it was “Toxic”. The Drug uptake entry in data set [3], in data set [5] and in data set [6] was “Active” throughout. Further, in the data set with B16-F10 [11], the outcome was Active. Further, the half-inhibitory concentration (IC50) in data set [12] is 7.21 µM; in data set [7], 1.03 µM; in data set [9], 0.663 µM. Further, the viability at 2 µM with B16-F10 [8] stood at 43.4%.
For `C=C(C)[C@@H]1CC[C@]2(C(=O)NCCCNC(=S)Nc3ccc4c(c3)C(=O)OC43c4ccc(O)cc4Oc4cc(O)ccc43)CC[C@]3(C)[C@H](CC[C@@H]4[C@@]5(C)CC[C@H](O)C(C)(C)[C@@H]5CC[C@]43C)[C@@H]12`, the values for the Drug uptake result in data set [3], in [5] and in data set [6] were “Active”, “Active” and “Not Active”, respectively. Further, the half-inhibitory concentration (IC50) was greater than 20 µM in data set [12], 9.78 µM in [7] and 20 µM in [9].
Consider `C=C(C)[C@@H]1CC[C@]2(C(=O)NCCCOc3ccc(/C(=C4\C(=O)N(Cc5ccc(OC)cc5)c5ccccc54)c4ccc(O)cc4)cc3)CC[C@]3(C)[C@H](CC[C@@H]4[C@@]5(C)CC[C@H](O)C(C)(C)[C@@H]5CC[C@]43C)[C@@H]12`, for which the Activity in the data set on B16-F10 [1] is given as 3.8%; with B16-F10 [2], 5%; in the data set on B16-F10 [4], 54.6%; in [10], “Non-toxic”. Further, the IC50 in the data set on MDA-MB-231 was 1.26 µM; in the data set on MCF7, 7.4 µM; in the data set with OVCAR-3, 6.05 µM; in [12] it was greater than 20 µM; in data set [7], 2.63 µM; in data set [9], 2.3 µM. The concentration for half-maximal inhibition (IC50) is 2.56 µM in the data set on A549 and greater than 20 µM in the data set on CHO. For the same molecule, the Drug uptake entry in [3] is listed as “Active”; in data set [5] it was “Active”; in [6], “Not Active”. Also, the outcome with B16-F10 [11] was Active. For the same molecule, the viability at 2 µM with B16-F10 [8] was 36.6%.
